Assay outcomes as filed in PubChem BioAssay.
Hits are enriched below; roughly 2.5% of the tested compounds scored in any of these assays.
PglD DTNB = blocks C. jejuni PglD acetyltransferase activity | 0.098% of 360,000 active | inhibition, % at 12.5 µM | purified PglD enzyme, DTNB colorimetric CoA detection; in the data active = inhibition above about 16%, passing the limit was not always enough
ERAP1 inh = ERAP1 (human) enzyme inhibition. Q9NZ08. inhibition, % at 10.7 µM. recombinant ERAP1, Leu-AMC fluorescence, 60 min. 0.15% of 340,000 active. AID 652197;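 active = mean replicate inhibition of at least 30%, or all replicates individually reaching that 30% level; inactive = mean below 30% and not every replicate reaching it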;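 note: 0% = neutral control wells and 100% = L-leucinethiol positive control wells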
E-selectin induc = E-selectin induction on HUVECs | P16581 | HUVEC E-selectin immunofluorescence imaging; normalized: neutral wells 0, TNF-alpha wells 100 | activation, % at 7.58 µM | 0.37% of 260,000 active;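 active = mean E-selectin-positive cell signal at least 10% of the positive control, reached in at least 60% of replicates, without over 20% cell loss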
Target sequence (P16581 whole entry, looked up): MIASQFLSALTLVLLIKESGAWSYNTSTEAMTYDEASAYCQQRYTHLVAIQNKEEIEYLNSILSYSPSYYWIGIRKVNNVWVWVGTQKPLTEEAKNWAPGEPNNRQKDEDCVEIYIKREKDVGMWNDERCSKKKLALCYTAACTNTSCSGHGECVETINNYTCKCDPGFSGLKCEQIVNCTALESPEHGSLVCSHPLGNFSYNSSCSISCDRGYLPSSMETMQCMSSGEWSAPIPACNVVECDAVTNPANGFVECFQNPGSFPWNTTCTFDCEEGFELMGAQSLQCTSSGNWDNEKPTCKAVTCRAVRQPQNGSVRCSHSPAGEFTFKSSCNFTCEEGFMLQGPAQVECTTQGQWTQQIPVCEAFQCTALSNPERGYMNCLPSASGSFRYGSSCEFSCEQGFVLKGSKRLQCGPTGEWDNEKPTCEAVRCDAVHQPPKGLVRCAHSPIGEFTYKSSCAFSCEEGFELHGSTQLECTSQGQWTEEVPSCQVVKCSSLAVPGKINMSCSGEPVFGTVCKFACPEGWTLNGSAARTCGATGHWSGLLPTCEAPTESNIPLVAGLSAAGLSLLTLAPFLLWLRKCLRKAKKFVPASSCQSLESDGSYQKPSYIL
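Test system – human umbilical vein endothelial cells (HUVEC), E-selectin induction · Input – 3,000 HUVEC seeded per well · Buffer or medium – EGM-2, gelatin · Compound dosing – single-point compound dose · Detection – immunofluorescence imaging · Measure – percent E-selectin-positive cells · Controls – TNF-alpha high, DMSO low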
SIRT5 block = blocks human SIRT5 desuccinylation of peptide; inhibition, % at 15 µM; 1.1% of 330,000 active; Q9NXA8; Purified SirT5, succinyl-peptide AMC, trypsin-coupled fluorescence; in the data active = inhibition above about 15%
DENV2 CPE = inhibitors of DENV2 cytopathic effect. DENV2-infected cells, cytopathic effect rescue, plate reader. 1.7% of 350,000 active. CPE inhibition, % at 9.99 µM; in the data active = CPE inhibition above about 20%, passing the limit was not always enough; tested in BHK-21 cells;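 note: 0% = median of neutral control wells and 100% = median of positive control wells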
* hit, by the source's call; ! = a repeat was not active.

Screening C[C@@H]1CN([C@@H](C)CO)C(=O)c2cc(-c3ccncc3)cnc2O[C@@H]1CN(C)C(=O)c1ccncc1 returned PglD DTNB 3, ERAP1 inh 1, E-selectin induc 0, SIRT5 block -1 and DENV2 CPE -1.
Screening CCC(=O)N(C)C[C@@H]1Oc2ncc(Br)cc2C(=O)N([C@H](C)CO)C[C@H]1C returned PglD DTNB -1, ERAP1 inh -2, E-selectin induc 0, SIRT5 block -4 and DENV2 CPE 29*!.
For CC(C)c1ccccc1OCC(=O)Nc1ccc2[nH]ncc2c1 the results were PglD DTNB 4, ERAP1 inh -4, SIRT5 block 18* and DENV2 CPE -3.
C[C@@H]1CN([C@@H](C)CO)C(=O)c2cc(NS(C)(=O)=O)ccc2O[C@@H](C)CCCCO[C@@H]1CN(C)S(=O)(=O)c1ccc(Cl)cc1 was read as PglD DTNB -5, ERAP1 inh -1, E-selectin induc 0, SIRT5 block -4 and DENV2 CPE 20*.
For Cc1ccc(S(=O)(=O)Nc2ccc3c(c2)CC(=O)N([C@@H](C)CO)C[C@H](C)[C@H](CN(C)S(C)(=O)=O)O3)cc1 the results were PglD DTNB 5, ERAP1 inh 2, E-selectin induc 0 and DENV2 CPE 3.
For CCN1C(=NCc2ccccc2)N[C@@H](c2ccccc2)[C@H](C(=O)OC)[C@H]1C the results were PglD DTNB 5, ERAP1 inh 5 and DENV2 CPE -14.
Screening CC1(C)Cc2c(sc3c2C(=O)N(c2ccccc2)C2=NCCCN23)CO1 returned PglD DTNB -3.
Screening COCC(=O)N1CC2(C1)[C@@H](c1ccccc1)[C@@H](CO)N2C(=O)c1ccncc1 returned ERAP1 inh -6, E-selectin induc 0, SIRT5 block 2 and DENV2 CPE 30*.
For CCN(CC)c1nc2c(c(=O)[nH]c(=O)n2C)n1Cc1ccccc1 the results were PglD DTNB -2, ERAP1 inh 2, SIRT5 block 102* and DENV2 CPE -2.
For CSc1ncc(C(=O)Nc2ccccc2Cl)c(C)n1 the results were PglD DTNB 3, ERAP1 inh 0, E-selectin induc 0, SIRT5 block -1 and DENV2 CPE 7.
`COc1ccc(-c2ccc([C@@H]3[C@@H](CO)N4C(=O)CN(C(=O)C5CCCC5)C[C@@H]34)cc2)cc1` gave ERAP1 inh -1, E-selectin induc 0 and DENV2 CPE inconclusive.
O=C(Nc1ccc(F)cc1)C(c1cccc(F)c1)N1CCN(C(=O)c2ccco2)CC1 (stereo unspecified) was read as ERAP1 inh 1, E-selectin induc 0, SIRT5 block 0 and DENV2 CPE 47*.
Screening C[C@@H]1CCCCO[C@H](CN(C)C(=O)CCCN(C)C)[C@@H](C)CN([C@H](C)CO)C(=O)c2cc(NC(=O)Nc3ccc(F)cc3)ccc2O1 returned PglD DTNB 1, ERAP1 inh -7, E-selectin induc 0, SIRT5 block 3 and DENV2 CPE 37*.
`Cc1ccccc1S(=O)(=O)N1CC(=O)N2[C@H](CO)[C@@H](c3ccc(C#CCN(C)C)cc3)[C@@H]2C1` gave ERAP1 inh 3, E-selectin induc 1, SIRT5 block -2 and DENV2 CPE 34*.
`COc1ccc(NC(=O)N2[C@@H]3CNC[C@H]2C3c2ccc(-c3cccc(OC)c3)cc2)cc1` (stereo partly specified) gave ERAP1 inh -3, E-selectin induc 0, SIRT5 block -2 and DENV2 CPE -4.
For Cc1cccc(S(=O)(=O)N2CCCCN3[C@@H](CO)[C@@H](c4ccc(-c5ccncc5)cc4)[C@@H]3C2)c1 the results were PglD DTNB 3, ERAP1 inh 2, E-selectin induc 1, SIRT5 block 4 and DENV2 CPE 5.
Screening COc1ccc(NC(=O)Nc2ccc3c(c2)C(=O)N([C@H](C)CO)C[C@H](C)[C@H](CN(C)C(=O)Nc2ccc(C(F)(F)F)cc2)OCCCC[C@H](C)O3)cc1 returned PglD DTNB -1, ERAP1 inh -4, E-selectin induc 0, SIRT5 block 3 and DENV2 CPE 48*.
Screening CC(C)c1ccc(CCNC(=O)CCNS(=O)(=O)c2ccc(Br)cc2)cc1 returned PglD DTNB -3, ERAP1 inh 1, E-selectin induc 0, SIRT5 block -1 and DENV2 CPE 0.
O=C(C1CCCCC1)N1C[C@H](O)[C@@H](n2cc(C3CC3)nn2)C[C@@H]1c1ccccc1 was read as PglD DTNB 5, ERAP1 inh -4, E-selectin induc 1, SIRT5 block -1 and DENV2 CPE 86*.
Screening O=C(NCC[C@@H]1CC[C@H](NC(=O)Nc2cc(F)ccc2F)[C@H](CO)O1)Nc1ccc(Cl)cc1 returned PglD DTNB 2, ERAP1 inh -5, E-selectin induc 0, SIRT5 block -6 and DENV2 CPE 17.
C[C@]12c3[nH]c4ccc(Cl)cc4c3CCN1C(=O)[C@@H](CC(=O)NCc1cccc(C(F)(F)F)c1)C[C@@H]2C(=O)N1CCOCC1 was read as PglD DTNB 0, ERAP1 inh 0, E-selectin induc -1, SIRT5 block 40* and DENV2 CPE -8.
For C[C@H](CO)N1C[C@H](C)[C@@H](CN(C)CC2CC2)Oc2c(NC(=O)Cc3ccccc3)cccc2C1=O the results were PglD DTNB 3, ERAP1 inh -3, E-selectin induc 0, SIRT5 block 25* and DENV2 CPE 2.
For C[C@@H]1CCCCO[C@@H](CN(C)C(=O)c2ccccc2)[C@@H](C)CN([C@@H](C)CO)C(=O)c2cc(NS(=O)(=O)c3ccc(Cl)cc3)ccc2O1 the results were PglD DTNB -2, ERAP1 inh 0, E-selectin induc 0, SIRT5 block -4 and DENV2 CPE 21*.
Screening O=C1C=CC2C(c3ccc4c(c3)OCO4)CC1N2Cc1ccccc1 (stereo unspecified) returned PglD DTNB -4.
For CCOC(=O)COc1c(C=O)cc(Br)cc1OC the results were PglD DTNB 0.
`O=C(NC1CCCC1)C(c1ccc(F)cc1)N(C(=O)c1csnn1)c1ccccc1` (stereo unspecified) gave PglD DTNB 0, ERAP1 inh -3, E-selectin induc 36*, SIRT5 block -3 and DENV2 CPE -4.
For Cc1ccc(S(=O)(=O)Nc2ccc3c(c2)C(=O)N([C@@H](C)CO)C[C@@H](C)[C@H](CN(C)S(=O)(=O)c2ccc(Cl)cc2)OCCCC[C@@H](C)O3)cc1 the results were PglD DTNB 2, E-selectin induc 0 and DENV2 CPE 83*.
`COCCOC(=O)N1C(=O)[C@@]2(c3cc(C#CCC(C(=O)OC)C(=O)OC)ccc31)[C@H](c1ccccc1OCCO)N1[C@H](c3ccccc3)[C@H](c3ccccc3)OC(=O)[C@H]1[C@@H]2C(=O)NC[C@H](O)c1ccccc1` gave PglD DTNB 3, ERAP1 inh 2, SIRT5 block 16* and DENV2 CPE 30*.
For CCN(C[C@H]1[C@@H](c2ccc(-c3ccccc3)cc2)[C@@H](CO)N1C(C)=O)C(C)=O the results were ERAP1 inh 1, E-selectin induc 0, SIRT5 block -1 and DENV2 CPE 9.
C/C(=N\OCC(=O)Nc1ccc(OC(F)(F)F)cc1)c1ccc2c(c1)OCCO2 was read as ERAP1 inh -1, SIRT5 block 1 and DENV2 CPE 108*.
